ChEMBL document CHEMBL1125150, “Arabinofuranosylpyrrolo[2,3-d]pyrimidines as potential agents for human cytomegalovirus infections” (J Med Chem, 1990)

Columns and labels:
[1] = Tested in vitro for cytotoxicity against the monkey kidney cells (BSC-1 cells).; format: functional, cell-based; conditions: Cercopithecidae
Summary of the method: (§1)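 Uninfected HFF or BSC-1 cells in the plaque-reduction plates were scored visually at 35- and 60-fold magnification on a 0 to 4+ scale on the staining day. IC50 was taken by regression against log concentration.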

HFF = experiment: Tested in vitro for cytotoxicity against the normal human diploid cells (HFF cells).; format: functional, cell-based; summary of the method: as §1
Human alphaherpesvirus 1 [2] = experiment: Tested in vitro for antiviral activity against HSV-1 in plaque reduction assay.; format: functional, organism-based
Summary of the method: (§2)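 Plaque reduction used HSV-1 strain S-148 on BSC-1 (African green monkey kidney) monolayers. The inoculum held about 100 PFU, and compounds were dissolved in the overlay medium. IC50 was regressed from percent inhibition against log concentration. Acyclovir or ganciclovir positive controls were run, with sets rejected if the control deviated >1.5 SD from its mean.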

Human betaherpesvirus 5 [3] = experiment: Tested in vitro for antiviral activity against human cytomegalovirus (HCMV) in plaque reduction assay.; format: functional, organism-based
Summary of the method: (§3)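 HCMV Towne strain (plaque-purified P0) was used on HFF monolayers. The inoculum held about 50 PFU, and compounds were dissolved in the overlay medium. Plaques were enumerated. IC50 came from linear regression of percent inhibition against log concentration. Acyclovir or ganciclovir served as positive control, and a set was rejected if the control deviated >1.5 SD from its mean.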

L1210 [4] = experiment: Tested in vitro for antiproliferative activity against growth rate of L1210 cells.(delayed growth inhibition); format: functional, Mus musculus; design: concentration or dose not given beside the values
Summary of the method: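 L1210 cells were grown in static suspension in Fischer's medium with drug for 4 days. Growth rate was the control-to-treated ratio of population doubling times. For delayed inhibition it was taken over 48–96 h, when control doubling time averaged 22 h. IC50 is the concentration halving growth rate relative to control.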

[5] = Tested in vitro for cytotoxicity against the human neoplastic cell line (KB cells).; format: functional, cell-based
Summary of the method: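 KB cells were grown in MEM(H) with 10% calf serum. Incorporation of radiolabelled precursors into DNA, RNA and protein was measured. Separate IC50s came from regression against log concentration and the three were averaged. Values are averages of two to five experiments.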

L1210 [6] = experiment: Tested in vitro for antiproliferative activity against growth rate of L1210 cells.; format: functional, Mus musculus
Summary of the method: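 L1210 cells were grown in static suspension in Fischer's medium with a range of compound concentrations, and growth rate was followed over 4 days. Growth rate was the control-to-treated ratio of population doubling times. It was scored separately for 0–48 h and 48–96 h, and the lower value was kept. IC50 was the concentration giving 50% of the control growth rate.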

Human alphaherpesvirus 2 [7] = experiment: Tested for activity against the human foreskin fibroblasts herpes simplex virus-2 (HSV-2) cell lines; format: functional, organism-based
Summary of the method: (§4)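 Plaque reduction used HSV-2 (MS strain) in HFF cells and HSV-1 (E-377 strain) in primary rabbit kidney cells. Monolayers got 20–50 PFU for 1 h at 37 °C, then an agarose overlay holding serial 5-fold drug dilutions in MEM(E). Neutral red staining on day 3 preceded plaque counts against untreated controls. Values average two or more experiments.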

Human betaherpesvirus 5 [8] = experiment: Tested in vitro for antiviral activity against human cytomegalovirus (HCMV) in yield reduction assay.; format: functional
Human alphaherpesvirus 1 [9] = experiment: Tested for activity against the monkey kidney herpes simplex virus-1 (HSV-1) cell lines; format: functional, organism-based; summary of the method: as §2
Human alphaherpesvirus 1 [10] = experiment: Tested for activity against the rabbit kidney herpes simplex virus-1 (HSV-1) cell lines; format: functional, organism-based; summary of the method: as §4
Human alphaherpesvirus 1 [11] = experiment: Tested for visual cytotoxicity against monkey kidney herpes simplex virus-1 (HSV-1) cell lines; format: functional, organism-based; summary of the method: as §1
Human alphaherpesvirus 1 [12] = experiment: Tested for visual cytotoxicity against rabbit kidney herpes simplex virus-1 (HSV-1) cell lines; format: functional, organism-based
Human betaherpesvirus 5 [13] = experiment: Tested for activity against human cytomegalovirus (HCMV) in human foreskin fibroblasts cell lines using plaque assay; format: functional, organism-based; conditions: Human betaherpesvirus 5, Fibroblast; summary of the method: as §3
Human betaherpesvirus 5 [14] = experiment: Tested for visual cytotoxicity against the human cytomegalovirus (HCMV) cell lines in human foreskin fibroblasts; format: functional, organism-based; summary of the method: as §1
Mus musculus [15] = experiment: Tested for effect on the mortality of mice inoculated with MCMV at 16.7 mg/kg at 24 hr; format: functional
Summary of the method: (§5)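 Female Swiss Webster mice, 3 weeks old, were infected ip with 2 × 10⁵ PFU of MCMV Smith strain. Groups of 15 received drug ip twice daily for 5 days, starting at the stated hour after inoculation. Mice were watched daily for 21 days, and final mortality and mean day of death were scored. Fisher exact test (mortality) and Mann-Whitney U test (mean day of death) were used against placebo. Uninfected drug-toxicity controls were 10 mice.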

Mus musculus [16] = experiment: Tested for effect on the mortality of mice inoculated with MCMV at 16.7 mg/kg at 48 hr; format: functional; summary of the method: as §5
Mus musculus [17] = experiment: Tested for effect on the mortality of mice inoculated with MCMV at 5.6 mg/kg at 12 hr; format: functional; summary of the method: as §5
Mus musculus [18] = experiment: Tested for effect on the mortality of mice inoculated with MCMV at 5.6 mg/kg at 24 hr; format: functional; summary of the method: as §5
Mus musculus [19] = experiment: Tested for effect on the mortality of mice inoculated with MCMV at 5.6 mg/kg at 48 hr; format: functional; summary of the method: as §5
Mus musculus [20] = experiment: Tested for effect on the mortality of mice inoculated with MCMV at 50 mg/kg at 12 hr; format: functional; summary of the method: as §5
Mus musculus [21] = experiment: Tested for effect on the mortality of mice inoculated with MCMV at 50 mg/kg at 24 hr; format: functional; summary of the method: as §5
Mus musculus [22] = experiment: Tested for effect on the mortality of mice inoculated with MCMV at 50 mg/kg at 48 hr; format: functional; summary of the method: as §5
Murid betaherpesvirus 1 [23] = experiment: Tested for activity against mouse cytomegalovirus (MCMV) in mouse embryo fibroblasts using plaque assay; format: functional, organism-based
Summary of the method: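 MCMV Smith strain was plated on primary mouse embryo fibroblasts at 20–50 PFU per monolayer, with 1 h at 37 °C. Serial 5-fold drug dilutions in twice-concentrated MEM(E) were mixed with 1% agarose as overlay. A further drug-free overlay was added on day 4. Cultures were stained with neutral red on day 7 and plaques counted against untreated controls. Values average two or more experiments.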

Murid betaherpesvirus 1 [24] = experiment: Tested for visual cytotoxicity against the mouse cytomegalovirus (MCMV) in mouse embryo fibroblasts; format: functional, organism-based
Human alphaherpesvirus 2 [25] = experiment: Tested for visual cytotoxicity against the human foreskin fibroblasts herpes simplex virus-2 (HSV-2) cell lines; format: functional, organism-based
Mus musculus [26] = experiment: Tested for effect on the mortality of mice inoculated with MCMV at 16.7 mg/kg at 12 hr; format: functional; summary of the method: as §5
Human alphaherpesvirus 1 [27] = experiment: Tested in vitro for antiviral activity against HSV-1 in yield reduction assay.; format: functional
[28] = Human betaherpesvirus 5, read-out: IC90

NC(=O)c1cn([C@@H]2O[C@H](CO)[C@@H](O)[C@@H]2Cl)c2ncnc(N)c12
IC50 [1]: > 100 µM | IC50 (HFF): > 100 µM | IC50 (Human alphaherpesvirus 1 [2]): > 100 µM | IC50 (Human betaherpesvirus 5 [3]): > 100 µM | Control (L1210 [4]): 73%

NC(=O)c1cn([C@@H]2O[C@H](CO)[C@@H](O)[C@@H]2N)c2ncnc(N)c12
IC50 [1]: > 100 µM | IC50 (HFF): > 100 µM | IC50 (Human alphaherpesvirus 1 [2]): > 100 µM | IC50 (Human betaherpesvirus 5 [3]): > 100 µM | IC50 [5]: > 100 µM | Control (L1210 [4]): 46%

NC(=O)c1cn([C@@H]2O[C@H](CO)[C@@H](O)[C@@H]2I)c2ncnc(N)c12
IC50 [1]: > 100 µM | IC50 (HFF): 100 µM | IC50 (Human alphaherpesvirus 1 [2]): > 100 µM | IC50 (Human betaherpesvirus 5 [3]): > 100 µM | Control (L1210 [4]): 38%

NC(=O)c1cn([C@@H]2O[C@H](CO)[C@@H](O)[C@@H]2Br)c2ncnc(N)c12
IC50 [1]: > 100 µM | IC50 (HFF): > 100 µM | IC50 (Human alphaherpesvirus 1 [2]): > 100 µM | IC50 (Human betaherpesvirus 5 [3]): > 100 µM | Control (L1210 [6]): 92%

N#Cc1cn([C@@H]2O[C@H](CO)[C@@H](O)[C@@H]2N)c2ncnc(N)c12
IC50 [1]: > 100 µM | IC50 (Human alphaherpesvirus 2 [7]): 114 µM | IC50 (HFF): > 100 µM | IC90 (Human betaherpesvirus 5 [8]; [28]): 110 µM | IC50 (Human alphaherpesvirus 1 [9]): > 100 µM | IC50 (Human alphaherpesvirus 1 [10]): 117 µM | IC50 (Human alphaherpesvirus 1 [11]): > 100 µM | IC50 (Human alphaherpesvirus 1 [12]): 350 µM | IC50 (Human alphaherpesvirus 1 [2]): > 100 µM | IC50 (Human betaherpesvirus 5 [13]): 14 µM | IC50 (Human betaherpesvirus 5 [14]): > 100 µM | IC50 (Human betaherpesvirus 5 [3]): 14 µM | IC50 [5]: 105 µM | Control (L1210 [4]): 48% | MDD (Mus musculus [15]): 4.7 mean day of death | mortality at 16.7 mg/kg (Mus musculus [15]): 100% | MDD (Mus musculus [16]): 4.6 mean day of death | mortality at 16.7 mg/kg (Mus musculus [16]): 100% | MDD (Mus musculus [17]): 4.5 mean day of death | mortality at 5.6 mg/kg (Mus musculus [17]): 100% | MDD (Mus musculus [18]): 4.6 mean day of death | mortality at 5.6 mg/kg (Mus musculus [18]): 93% | MDD (Mus musculus [19]): 5.6 mean day of death | mortality at 5.6 mg/kg (Mus musculus [19]): 100% | MDD (Mus musculus [20]): 4.1 mean day of death | mortality at 50 mg/kg (Mus musculus [20]): 73% | MDD (Mus musculus [21]): 4.4 mean day of death | mortality at 50 mg/kg (Mus musculus [21]): 100% | MDD (Mus musculus [22]): 4.9 mean day of death | mortality at 50 mg/kg (Mus musculus [22]): 87% | IC50 (Murid betaherpesvirus 1 [23]): 13 µM | IC50 (Murid betaherpesvirus 1 [24]): > 350 µM | IC50 (Human alphaherpesvirus 2 [25]): 350 µM | MDD (Mus musculus [26]): 4.6 mean day of death | mortality at 16.7 mg/kg (Mus musculus [26]): 93%

N#Cc1cn([C@@H]2O[C@H](CO)[C@@H](O)[C@@H]2Cl)c2ncnc(N)c12
IC50 [1]: > 100 µM | IC50 (HFF): 140 µM | IC90 (Human betaherpesvirus 5 [8]; [28]): 75 µM | IC50 (Human alphaherpesvirus 1 [2]): > 100 µM | IC50 (Human betaherpesvirus 5 [3]): 21 µM | Control (L1210 [4]): 24%

N#Cc1cn([C@@H]2O[C@H](CO)[C@@H](O)[C@@H]2I)c2ncnc(N)c12
IC50 [1]: > 100 µM | IC50 (HFF): 100 µM | IC90 (Human betaherpesvirus 5 [8]; [28]): 20 µM | IC50 (Human alphaherpesvirus 1 [2]): > 100 µM | IC50 (Human betaherpesvirus 5 [3]): 40 µM | Control (L1210 [4]): 24%

[N-]=[N+]=N[C@H]1[C@H](O)[C@@H](CO)O[C@H]1n1cc(C(N)=O)c2c(N)ncnc21
IC50 [1]: > 100 µM | IC50 (HFF): 66 µM | IC90 (Human betaherpesvirus 5 [8]; [28]): 100 µM | IC50 (Human alphaherpesvirus 1 [2]): > 100 µM | IC50 (Human betaherpesvirus 5 [3]): 28 µM | IC50 [5]: 179 µM | Control (L1210 [4]): 12%

N#Cc1cn([C@@H]2O[C@H](CO)[C@@H](O)[C@@H]2N=[N+]=[N-])c2ncnc(N)c12
IC50 [1]: > 100 µM | IC50 (HFF): 55 µM | IC90 (Human betaherpesvirus 5 [8]; [28]): 37 µM | IC50 (Human alphaherpesvirus 1 [2]): > 100 µM | IC50 (Human betaherpesvirus 5 [3]): 34 µM | IC50 [5]: 151 µM | Control (L1210 [4]): 14%

N#Cc1cn([C@@H]2O[C@H](CO)[C@@H](O)[C@@H]2Br)c2ncnc(N)c12
IC50 [1]: > 100 µM | IC50 (HFF): 181 µM | IC90 (Human betaherpesvirus 5 [8]; [28]): 90 µM | IC50 (Human alphaherpesvirus 1 [2]): > 100 µM | IC50 (Human betaherpesvirus 5 [3]): 162 µM | Control (L1210 [4]): 16%

Nc1nc2c(ncn2COCCO)c(=O)[nH]1 [ACYCLOVIR]
IC50 [1]: > 100 µM | IC50 (HFF): > 100 µM | IC90 (Human betaherpesvirus 5 [8]; [28]): 90 µM | IC90 (Human alphaherpesvirus 1 [27]): 7 µM | IC50 [5]: > 100 µM

Nc1nc2c(ncn2COC(CO)CO)c(=O)[nH]1 [GANCICLOVIR]
IC50 [1]: > 100 µM | IC50 (HFF): > 100 µM | IC90 (Human betaherpesvirus 5 [8]): 1.8 µM | IC90 (Human alphaherpesvirus 1 [27]): 1.2 µM | IC50 (Human betaherpesvirus 5 [3]): 9.2 µM | IC50 [5]: > 100 µM
